Most compounds without a hit are left out; they make up all but 3.7% or so of the library.
NPY Y1 blocker: NPY-Y1 (human) receptor antagonism; P25929; 200,000 tested, 1% active; AID 1040; inhibition, % at 3.6 µM; HEK293-CNG Y1 cells, membrane potential fluorescence; NPY at EC95, then isoproterenol;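 active means inhibition above the campaign mean inhibition of all tested compounds plus 3 SD, cut at about 20% in these data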;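 further: 0% = DMSO wells given NPY plus isoproterenol and 100% = isoproterenol alone without NPY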
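Assay system: HEK293 Y1/CNG channel cell line; Doses: single compound dose of 3.6 µM, 0.4% DMSO; Timing: dye 3 h, compound 60 min room temperature, stimulation 45 min; Technique: Membrane-potential fluorescent dye readout; Measure: % inhibition of NPY effect.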
Furin inhibitor: blocks human furin protease activity; inhibition, % at 20 µM or 30 µM; 220,000 tested, 0.061% active; P09958; purified furin, fluorogenic substrate cleavage; in the data active means inhibition above about 25%
NPY2 pot ag: potentiators or agonists of human neuropeptide Y receptor Y2. activation, % at 3.6 µM. P49146. AID 1359. cells expressing NPY-Y2, potentiator/agonist read-out. 220,000 tested, 0.45% active; in the data active means activation above about 27%;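 further: cells stimulated with NPY near EC25 plus isoproterenol at EC100; 0% = vehicle plus submaximal agonist and 100% = vehicle plus saturating agonist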
Target sequence (P49146 whole entry, looked up): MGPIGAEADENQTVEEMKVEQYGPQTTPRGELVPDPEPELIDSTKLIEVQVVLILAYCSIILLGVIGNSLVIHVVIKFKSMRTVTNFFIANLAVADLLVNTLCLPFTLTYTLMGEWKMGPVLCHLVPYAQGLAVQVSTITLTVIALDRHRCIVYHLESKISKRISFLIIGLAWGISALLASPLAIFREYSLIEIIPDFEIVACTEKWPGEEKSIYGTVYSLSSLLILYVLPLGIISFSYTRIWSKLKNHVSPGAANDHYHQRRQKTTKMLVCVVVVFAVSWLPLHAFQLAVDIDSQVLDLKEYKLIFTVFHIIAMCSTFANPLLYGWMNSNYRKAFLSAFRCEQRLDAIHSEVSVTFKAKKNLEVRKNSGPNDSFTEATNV
NPY1 pot ag: potentiates or activates human NPY-Y1 receptor | P25929 | NPY-Y1 expressing cells, potentiator/agonist activation | activation, % at 3.6 µM | 220,000 tested, 0.37% active; in the data active means activation above about 33%, passing the limit was not always enough;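 further: cells stimulated with NPY at EC10 then isoproterenol at EC100; 0% = low agonist plus stimulus and 100% = saturating agonist plus stimulus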
KCC2 mod: KCC2 (human) Cl- transport modulation. Q9H2X9. KCC2 cells, thallium flux FluoZin-2 fluorescence. B-score of Tl+ flux slope (higher = more flux/activation; lower = inhibition) at 10 µM. 190,000 tested, 2.2% active. AID 1456;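 active means thallium flux slope and its plate-corrected score both differing from the plate sample mean at a set confidence after two filtering rounds, in either direction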;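 further: slope of fluorescence scaled to starting intensity during 10 to 20 s after thallium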
NPY Y2 blocker: NPY-Y2 (human) receptor antagonism. P49146. NPY-Y2 expressing cells, antagonist mode. 140,000 tested, 0.99% active. inhibition, % at 2.7 µM; in the data active means inhibition above about 17%;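 further: 0% = vehicle with agonist challenge and 100% = reference antagonist with challenge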
KCC2 sec1: confirmation of human KCC2 transport modulators. HEK293-KCC2, thallium flux, FluoZin2 fluorescence; hits give high values. 3,700 tested, 15% active. normalised thallium flux (F/F0 slope) at 10 µM. shares compounds with KCC2 mod. AID 1713;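 active means thallium flux slope above the same plate's solvent-only control mean plus 3 SD; inconclusive means the two replicate wells disagree; inactive means no significant difference from solvent-only control wells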
KCC2 bumet counter: thallium flux despite bumetanide block in KCC2 cells, secondary assay 3 | normalized thallium flux at 10 µM | 3,700 tested, 49% active | shares compounds with KCC2 mod | HEK293-KCC2 + bumetanide/ouabain, thallium flux FluoZin2; hits give high values;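 active means thallium entry rate above the same plate's blocked-transporter control wells by more than 3 SD; inconclusive means the two repeat wells disagree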;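 further: raw slope of fluorescence over initial fluorescence between 10 and 20 s after thallium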
KCC2 secondary2: confirmation of human KCC2 transport modulators | 3,700 tested, 23% active | shares compounds with KCC2 mod | normalized thallium flux at 10 µM | HEK293-KCC2, thallium flux FluoZin2 fluorescence; actives lie on both sides; F/F0 rise rate, 10–20 s post-thallium;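 active means thallium flux slope more than 3 SD above or below the plate's solvent-only control mean, mostly below; inconclusive means the two repeat wells disagreed; inactive means no significant shift from solvent-only controls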;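 further: raw slope with 0.1% DMSO as baseline and bumetanide as block control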
HEK counter1: acts in parental HEK cells, KCC2 counter-screen; shares compounds with KCC2 mod; HEK293 parental cells, thallium flux FluoZin2, ouabain; baseline-ratio fluorescence slope, 10–20 s after thallium; thallium flux rate (normalised fluorescence) at 10 µM; 3,700 tested, 46% active; AID 1716;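 active means thallium flux rate significantly above the same plate's solvent-only control wells, beyond their mean plus 3 SD; inconclusive means the two replicate wells gave conflicting results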
KCC2 ouabain: KCC2 (human) modulation, ouabain retest | shares compounds with KCC2 mod | HEK293-KCC2, thallium flux FluoZin2 fluorescence; bidirectional: low = inhibitor, high = activator | raw Tl+ flux slope (below DMSO = inhibition, above = activation) at 10 µM | 3,700 tested, 48% active | AID 1717;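 active means thallium flux slope beyond 3 SD from same-plate DMSO control mean in most replicates, usually higher, sometimes lower; inconclusive means repeat tests gave conflicting results; inactive means no significant difference from controls in most replicates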;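 further: slope of initial-normalized fluorescence between seconds 10 and 20 after thallium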
HEK counter2: acts in parental HEK cells, second KCC2 counter-screen | shares compounds with KCC2 mod | HEK293 parental, thallium flux FluoZin-2 fluorescence slope | thallium flux slope at 10 µM | 3,700 tested, 33% active;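 active means thallium flux slope above the same plate's solvent-control mean plus 3 SD in both duplicate wells; inconclusive means duplicate wells that disagreed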;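 further: run without ouabain in cells lacking the KCC2 cotransporter; slope of fluorescence scaled to its starting value between 10 and 20 s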
Numbers without * were called inactive; ? = inconclusive; / = no result given.

SMILES	NPY Y1 blocker	Furin inhibitor	NPY2 pot ag	NPY1 pot ag	KCC2 mod	NPY Y2 blocker	KCC2 sec1	KCC2 bumet counter	KCC2 secondary2	HEK counter1	KCC2 ouabain	HEK counter2
CN(C)c1ccc(/C=C/c2ccncc2)cc1	3.4	-34.7	14.6	19.0	/	5.1	0.0032*	-0.004*	0.0212*	0.00313*	0.00583*	?
Cc1cccc(NC(=O)CCC(=O)Nc2nnc(C(F)(F)F)s2)c1	/	-12.8	0.6	-22.8	-0.0412	/	/	/	/	/	/	/
O=C(CCN1C(=O)c2ccccc2S1(=O)=O)Nc1nc2c(s1)CCCC2	-0.5	-8.3	-17.4	-15.1	-3.78*	3.6	0.00775	0.00585	0.0304	0.00714	0.0152*	0.0106
Cc1ccc(-n2ncc3c(SCC(=O)NNC(=O)c4ccco4)ncnc32)cc1	-1.5	-20.0	1.4	3.0	37*	/	?	0.0407*	?	0.0347*	0.0349*	0.0321*
CCc1ccc(C2=NN(CCC(=O)NCc3cccs3)C(=O)CC2)cc1	4.0	-24.2	-15.3	-23.6	-0.415	/	/	/	/	/	/	/
Cc1ccsc1-c1n[nH]c(=S)n1CC(C)C	7.8	-10.5	3.1	-0.4	0.0183	1.9	/	/	/	/	/	/
CN(C)CC(C)(C)CNS(=O)(=O)CC12CCC(CC1=O)C2(C)C (stereo unspecified)	-3.5	-15.4	0.5	5.8	-0.135	-1.2	/	/	/	/	/	/
O=c1c2cccnc2[nH]c(=S)n1CCCN1CCN(c2ccccc2F)CC1	2.6	-3.3	4.2	-15.8	19.7*	3.9	0.0132*	0.0762*	0.0376	0.0389*	0.0581*	0.0126*
CCCCOCCCNC(=O)c1ccc([N+](=O)[O-])c(C)c1	5.8	-26.0	2.7	-24.5	-0.55	2.6	/	/	/	/	/	/
Cc1n[nH]c(=S)n1/N=C/c1cccc(OCc2ccccc2)c1	3.7	-15.3	-13.8	-6.7	16.2*	/	0.0174	0.0268*	0.0335	0.014*	0.0225*	0.0163*
CCOC(=O)c1[nH]c2ccc(Br)cc2c1NC(=O)CCN1CCC(C(=O)OCC)CC1	-5.6	-15.7	9.3	-10.9	-0.00541	-0.2	0.00909	0.00638	?	0.00785	0.0178	0.0106
CC1=C(C(=O)OCc2ccc3c(c2)OCO3)C(c2ccc(Cl)cc2)NC(=O)N1 (stereo unspecified)	-4.4	-17.7	-12.3	-13.4	/	7.8	/	/	/	/	/	/
CCCn1c(N2CCC(Cc3ccccc3)CC2)nc2c1c(=O)[nH]c(=O)n2C	-3.4	8.4	0.8	2.7	/	5.4	0.00571	0.00402	?	?	0.0159*	0.0103
Cc1cccc(N(C(=O)CCC(=O)Nc2ccccn2)C(C(=O)NC(C)C)c2ccc(O)cc2)c1 (stereo unspecified)	-1.6	-29.2	1.6	9.3	-3.54*	-2.0	0.00594	0.00472	0.0287	0.00777	0.0194	0.0121
Cc1nnc(SCc2nnc(-c3cccs3)o2)n1Cc1ccccc1	-2.7	-27.1	15.7	-2.6	0.0803	/	/	/	/	/	/	/
O=C(/C=C/c1ccccc1)Nc1ccc(Cl)cn1	1.4	-19.0	-7.4	-10.4	-0.506	/	/	/	/	/	/	/
CCOC(=O)C1CCCN(C(=O)c2cc3ccccc3oc2=O)C1 (stereo unspecified)	3.0	-24.7	10.9	3.0	0.319	/	/	/	/	/	/	/
CC(=O)NC(Cc1ccccc1C)C(=O)NC1CCN(C(=O)c2cccc(C)c2)CC1 (stereo unspecified)	2.9	-17.3	-8.7	10.9	-0.205	/	/	/	/	/	/	/

Screening data as filed in PubChem BioAssay.
